Laboratory results reported in ChEMBL document CHEMBL1212802, “Newly identified antibacterial compounds are topoisomerase poisons in African trypanosomes” (Antimicrob Agents Chemother, 2010).
The source made the active and inactive calls.

Columns and labels:
[1] = tested on: Trypanosoma brucei brucei; assay: Antitrypanosomal activity against Trypanosoma brucei brucei MiTat 1.2 strain 427 bloodstream by acid phosphatase method; assay type: functional, organism-based
Outline: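 Bloodstream cells at 2 × 10^5/ml were given 2× serial dilutions of compound (final DMSO ≤1%), quadruplicate wells, for 20–24 h at 37°C. Motility was checked microscopically. p-Nitrophenyl phosphate in acetate buffer pH 5.5 with Triton X-100 was added for 5 h at 37°C, then A405 was read. Three runs; EC50 from Emax model fit; outliers removed by Chauvenet's criterion.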

[2] = tested on: Trypanosoma brucei brucei; assay: Inhibition of mitochondrion topoisomerase 1A in Trypanosoma brucei brucei MiTat 1.2 strain 427 bloodstream assessed as increase in protein-sensitive linear DNA forms at 0-40 uM
Outline: (§1)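 Free minicircle profiles: 1.2 × 10^7 cells were exposed to compound for 30 min at 37°C. Cells were lysed in SDS/EDTA buffer with or without proteinase K (2 h, 55°C), then treated with RNase A. DNA was run on 1.5% agarose with ethidium bromide and Southern-blotted with a 32P probe to the conserved 124-bp minicircle sequence. Read by phosphorimaging.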

[3] = tested on: Trypanosoma brucei brucei; assay: Inhibition of mitochondrion topoisomerase 1A in Trypanosoma brucei brucei MiTat 1.2 strain 427 bloodstream assessed as increase in protein-sensitive linear DNA forms at 60-100 uM; outline: as §1
[4] = tested on: Trypanosoma brucei brucei; assay: Inhibition of mitochondrion topoisomerase 1A in Trypanosoma brucei brucei MiTat 1.2 strain 427 bloodstream assessed as protection of linerarizd minicircle from lambda exonuclase at 25.5 uM
Outline: (§2)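 Cells were treated 1 h at 37°C, lysed with SDS, and digested with proteinase K and RNase. DNA was phenol-extracted, precipitated and cleaned up. It was then digested with λ exonuclease (glycine-KOH pH 9.4, MgCl2, BSA) or exonuclease III (Bis-Tris-propane pH 7.0, MgCl2, DTT) for 30 min at 37°C. HindIII-linearized pBluescript served as internal control. Minicircles were detected by Southern blot.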

[5] = tested on: Trypanosoma brucei brucei; assay: Inhibition of mitochondrion topoisomerase 1A in Trypanosoma brucei brucei MiTat 1.2 strain 427 bloodstream assessed as protection of linerarizd minicircle from lambda exonuclase at 63 uM; outline: as §2
[6] = tested on: Trypanosoma brucei brucei; assay: Inhibition of mitochondrion topoisomerase 1A in Trypanosoma brucei brucei MiTat 1.2 strain 427 bloodstream assessed as protection of linerarizd minicircle from exonuclase 3 at 25.5 uM; outline: as §2
[7] = tested on: Trypanosoma brucei brucei; assay: Inhibition of mitochondrion topoisomerase 1A in Trypanosoma brucei brucei MiTat 1.2 strain 427 bloodstream assessed as protection of linerarizd minicircle from exonuclase 3 at 63 uM; outline: as §2
[8] = tested on: Trypanosoma brucei brucei; assay: Antitrypanosomal activity against Trypanosoma brucei brucei MiTat 1.2 strain 427 bloodstream assessed as decrease in topoisomerase 1Amt level at 0-100 uM; assay type: functional, organism-based
Outline: (§3)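 Western band depletion: 1.2 × 10^7 cells in medium were exposed to compound for 30 min at 37°C. A portion taken just before lysis was lysed in SDS/DTT sample buffer and run on SDS-PAGE. Blots were probed for c-Myc-tagged topoisomerase IAmt (anti-c-Myc) and for topoisomerase IImt (specific antiserum), with enolase as loading control. Free enzyme was quantitated densitometrically.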

[9] = tested on: Trypanosoma brucei brucei; assay: Antitrypanosomal activity against Trypanosoma brucei brucei MiTat 1.2 strain 427 bloodstream assessed as decrease in topoisomerase 1Amt level at 0-120 uM; assay type: functional, organism-based; outline: as §3
[10] = tested on: Trypanosoma brucei brucei; assay: Antitrypanosomal activity against Trypanosoma brucei brucei MiTat 1.2 strain 427 bloodstream assessed as decrease in topoisomerase 2mt level at 0-100 uM; assay type: functional, organism-based; outline: as §3
[11] = tested on: Trypanosoma brucei brucei; assay: Antitrypanosomal activity against Trypanosoma brucei brucei MiTat 1.2 strain 427 bloodstream assessed as decrease in topoisomerase 2mt level at 0-120 uM; assay type: functional, organism-based; outline: as §3
Nucleic Acid = assay: Binding affinity to plasmid DNA assessed as DNA unwinding in presence of vaccinia virus topoisomerase 1B by electrophoresis; assay type: nucleic-acid assay
Outline: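 Supercoiled pBluescript, or pBluescript pre-relaxed with E. coli topoisomerase IA (250 ng), was exposed to a range of compound concentrations in 50 mM Tris HCl pH 7.5, 50 mM NaCl, 5 mM MgCl2. Then 1 pM vaccinia topoisomerase IB was added (1 h, 37°C). Reactions were SDS-quenched, run on 1% agarose in Tris-borate-EDTA, and stained with ethidium bromide.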

[12] = tested on: Trypanosoma brucei brucei; assay: Inhibition of topoisomerase in Trypanosoma brucei brucei MiTat 1.2 strain 427 bloodstream assessed as enzyme-DNA cleavable complex at 50 uM (RvB = 2.2 +/- 0.05%)
Outline: (§4)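 KSDS assay: cells at 10^7/ml in thymidine-free medium were labelled 1 h at 37°C with [3H]thymidine, washed, and treated 30 min at 37°C with DMSO, 500 μM etoposide or compound, in triplicate. Lysates in SDS/EDTA with calf thymus DNA were heated 10 min at 65°C, then KCl-precipitated and washed, and the precipitate was scintillation-counted. Percent trapped DNA = KSDS cpm ÷ TCA-precipitable cpm of untreated cells.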

[13] = tested on: Trypanosoma brucei brucei; assay: Inhibition of topoisomerase in Trypanosoma brucei brucei MiTat 1.2 strain 427 bloodstream assessed as enzyme -DNA cleavable complex at 50 uM relative to DMSO; outline: as §4

| Structure (SMILES) | EC50 [1] [µM] | inhibition [2] | inhibition [3] | inhibition [4] | inhibition [5] | inhibition [6] | inhibition [7] | Activity [8] | Activity [9] | Activity [10] | Activity [11] | Activity (Nucleic Acid) | % DNA in cleavable complexes [12] [%] | Ratio [13] |
| --- | --- | --- | --- | --- | --- | --- | --- | --- | --- | --- | --- | --- | --- | --- |
| CN(C)CCc1cc2c(c3c1ccc1ccccc13)OCO2 | 6.3 | Active | inactive | inactive | inactive | Active | Active | inactive | inactive | Active | Active | Dose-dependent effect | 1.9 | 0.86 |
| O=c1c2cccc3c2c(nn1CN1CCCCC1)-c1ccccc1-3 | 16.9 | Active | inactive | inactive | inactive | Active | Active | inactive | inactive | Active | Active | Dose-dependent effect | 1.7 | 0.77 |
